The list is not random: actives were taken first. Their share in the collection is about 2.9%.
MEKK2mut PB1 HTS: MEK5 binding signal on mutant MEKK2 PB1, primary screen, biochemical, multiplex bead flow cytometry, Alexa488-MEK5; Alexa488-MEK5 binding to MEKK2 mutant; percent response, % at 10 µM; 0.35% of 290,000 active; in the data active = percent response above about 24%, passing the limit was not always enough
MEKK2wt PB1 HTS: modulators of MEK5 binding to wildtype MEKK2, primary screen, biochemical, multiplex bead flow cytometry, Alexa488-MEK5 | AID 1531, 2009 | 1.1% of 290,000 active | Alexa488-MEK5 binding to MEKK2 WT; actives lie on both sides | binding response (% of control), % at 10 µM; in the data active = binding response below about 67% or above about 130%
UBC13 inh: UBC13 polyubiquitin chain formation inhibitors, primary screen, biochemical, TR-FRET, uHTS | AID 485273, 2010 | 0.47% of 330,000 active | Ubiquitin-conjugating enzyme E2 N (Homo sapiens), P61088 | inhibition, % at 20 µM; in the data active = inhibition above about 45%, passing the limit was not always enough
Target sequence (P61088 whole entry, looked up): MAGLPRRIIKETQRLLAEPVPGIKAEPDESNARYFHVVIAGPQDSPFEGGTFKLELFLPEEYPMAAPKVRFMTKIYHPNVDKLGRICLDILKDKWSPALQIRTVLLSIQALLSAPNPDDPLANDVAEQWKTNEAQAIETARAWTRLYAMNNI
Apaf1 inhib: inhibitors of human Apaf-1 apoptosome, primary screen, biochemical, DEVD-Rh110 fluorescence, uHTS | Apoptotic protease-activating factor 1 (Homo sapiens), O14727 | 0.71% of 330,000 active | AID 489030, 2010 | inhibition, % at 20 µM | reconstituted apoptosome caspase-3 activity; active = inhibition of at least 40% at 20 µM
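Material: cell-free apoptosome with Apaf-1, procaspase-3 and caspase-9; Buffer or medium: Hepes pH 7.5 with detergent and BSA; Reagent: cytochrome c trigger plus (Z-DEVD)2-Rh110 caspase-3 substrate; Times: compound with Apaf-1, dATP, procaspase-3 30 min, then 50 min reaction, room temperature; Technique: Rh110 fluorescence intensity.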
MEKK3 PB1 HTS: modulators of MEKK3-MEK5 PB1 binding, primary screen, biochemical, wildtype MEKK3, multiplex bead flow cytometry, Alexa488-MEK5; Mitogen-activated protein kinase kinase kinase 3 (Homo sapiens), Q99759; bead-based flow cytometry, Alexa488-MEK5 binding to MEKK3; actives lie on both sides; 0 = blocked by unlabeled MEK5, 100 = vehicle; binding response (% of control), % at 10 µM; 1.4% of 290,000 active;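 active = binding response more than 3 SD above or below the average of its plate-row segment, actives on both sides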;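 note: Alexa488 bead fluorescence after subtracting the streptavidin-only scavenger bead signal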
Target sequence (Q99759 whole entry, looked up): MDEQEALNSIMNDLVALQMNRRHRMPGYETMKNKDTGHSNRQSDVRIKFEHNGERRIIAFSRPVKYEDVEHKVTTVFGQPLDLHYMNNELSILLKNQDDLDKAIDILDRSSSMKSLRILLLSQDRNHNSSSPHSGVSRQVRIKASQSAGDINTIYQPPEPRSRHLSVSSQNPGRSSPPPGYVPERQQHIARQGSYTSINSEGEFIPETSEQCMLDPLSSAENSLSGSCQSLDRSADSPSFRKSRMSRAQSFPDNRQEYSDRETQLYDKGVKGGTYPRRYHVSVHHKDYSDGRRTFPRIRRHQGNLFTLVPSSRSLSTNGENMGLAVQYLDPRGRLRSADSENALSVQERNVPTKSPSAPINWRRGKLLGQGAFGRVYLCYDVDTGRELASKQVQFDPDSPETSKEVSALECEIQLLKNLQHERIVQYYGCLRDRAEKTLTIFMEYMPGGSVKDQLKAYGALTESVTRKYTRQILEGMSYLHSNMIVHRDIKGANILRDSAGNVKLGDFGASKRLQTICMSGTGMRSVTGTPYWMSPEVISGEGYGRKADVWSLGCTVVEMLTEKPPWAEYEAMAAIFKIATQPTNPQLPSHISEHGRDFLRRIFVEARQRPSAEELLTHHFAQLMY
MEKK2wt confirm: modulators of MEK5 binding to wildtype MEKK2, confirmation, biochemical, single concentration, multiplex bead flow cytometry; shares compounds with MEKK3 PB1 HTS; Alexa488-MEK5 binding to MEKK2 WT; actives lie on both sides; binding response (% of control), % at 10 µM; 2.4% of 5,900 active; AID 1892, 2009; in the data active = binding response below about 16% or above about 210%; inactive = in between
MEKK2mut confirm: mutant MEKK2 PB1-MEK5 binding signal retest – biochemical, single concentration, multiplex bead flow cytometry, confirmation. shares compounds with MEKK3 PB1 HTS. Alexa488-MEK5 binding to MEKK2 mutant. percent response, % at 10 µM. 2% of 5,900 active. AID 1893, 2009; in the data active = percent response mostly above about 71%, no sharp cut-off; inactive = mostly below about 38%;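 note: higher means compound restores mutant binding toward wildtype level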
MEKK3-MEK5 inh: MEKK3 wild-type PB1 binding to MEK5, inhibitors, confirmation, biochemical, bead multiplex flow cytometry, single concentration, wildtype; shares compounds with MEKK3 PB1 HTS; Alexa488-MEK5 binding to MEKK3; active compounds read low; binding response (% of control), % at 10 µM; 1.8% of 5,900 active; AID 1894, 2009;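 active = binding response below 72% of control, or above a set upper limit, though filed actives all read lower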;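 note: lower values mean stronger disruption of MEK5 binding to MEKK3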
Large screens that a line does not name were inactive (follow-up assays come after a bar, where shown); ! = not active in a repeat; [ ] = another dose, or the depositor's remark.

CNS(=O)(=O)c1cccc(C(=O)NCC(c2cccs2)N2CCOCC2)c1 (stereo not given)	none (no result: MEKK2mut PB1 HTS, MEKK2wt PB1 HTS, MEKK3 PB1 HTS)
CN(C)c1ccc(/C=N/NC(=O)CCc2nc3ccccc3[nH]2)cc1	none
CN1CCN(c2ccccc2NC(=O)c2ccc(-c3ccc(Cl)cc3Cl)o2)CC1	MEKK2wt PB1 HTS 156 | MEKK2wt confirm inactive | MEKK2mut confirm inactive | MEKK3-MEK5 inh inactive
O=C(NCCCN1CCC(Cc2ccccc2)CC1)c1ccc2nc(N3CCOCC3)sc2c1	MEKK2wt PB1 HTS 144 | MEKK2wt confirm inactive | MEKK2mut confirm inactive | MEKK3-MEK5 inh inactive
CN(C)CCNc1nc2sc3c(c2c(=O)n1Cc1ccccc1)CCCCC3	MEKK2wt PB1 HTS 149 | MEKK2wt confirm inactive | MEKK2mut confirm inactive | MEKK3-MEK5 inh inactive
CCC1(C)Cc2ccccc2C(=S)N1 (stereo not given)	none
Cc1cccc(C)c1Nc1nnc(SCC(=O)c2ccc3c(c2)NC(=O)CO3)s1	none
CN(C)CCCNc1nc(-c2ccc(Cl)cc2)nc2ccccc12	MEKK2wt PB1 HTS 141.0 | MEKK2wt confirm inactive | MEKK2mut confirm inactive | MEKK3-MEK5 inh inactive
CC1=NN(c2ccccc2)C(=O)/C1=C\c1cc(C)n(-c2ccccc2)c1C	none
Cc1ccc(C(=O)N/C(=C\c2ccc(-c3ccc(Br)cc3)o2)C(=O)NCCCN(C)C)cc1	MEKK2wt PB1 HTS 187, UBC13 inh 72 | MEKK2wt confirm inactive | MEKK2mut confirm inactive | MEKK3-MEK5 inh inactive
CCC1(c2ccc(F)cc2)NC(=O)N(CC(=O)N2c3ccccc3CC2C)C1=O (stereo not given)	none (no result: MEKK2mut PB1 HTS, MEKK2wt PB1 HTS, MEKK3 PB1 HTS)
COc1ccc(Nc2cc(C)nc3c(C)cccc23)cc1OC	MEKK2mut PB1 HTS 26 | MEKK2wt confirm inactive | MEKK2mut confirm inactive | MEKK3-MEK5 inh inactive
CCCCCC(=O)Nc1ccc(S(=O)(=O)NC2=NCCCCC2)cc1	none (no result: MEKK2mut PB1 HTS, MEKK2wt PB1 HTS, MEKK3 PB1 HTS)
Cc1ccc(NC(=O)COC(=O)c2ccc(C)c(S(=O)(=O)N3CCOCC3)c2)cc1	none (no result: MEKK2mut PB1 HTS, MEKK2wt PB1 HTS, MEKK3 PB1 HTS)
COc1ccc(C(=O)/C=C/c2ccc(O)cc2)cc1	none
CCN(CC)c1ccc2cc(-c3nc(-c4ccc(OC)cc4)cs3)c(=O)oc2c1	MEKK2mut PB1 HTS 289, MEKK2wt PB1 HTS 232, MEKK3 PB1 HTS 183 | MEKK2wt confirm inactive | MEKK2mut confirm inactive | MEKK3-MEK5 inh 60
N#Cc1ccc(COC(=O)c2ccc(N3CCCC3)c([N+](=O)[O-])c2)cc1	none
O=C(Nc1cccc(C(F)(F)F)c1)N1CCC(c2nc(-c3ccc(F)cc3)no2)CC1	MEKK2wt PB1 HTS 173 | MEKK2wt confirm inactive | MEKK2mut confirm inactive | MEKK3-MEK5 inh inactive
CCOC(=O)CN1C(=O)CN(c2ccc(C)cc2)C1=O	none
NS(=O)(=O)c1ccc(NS(=O)(=O)c2ccc(NC(=S)Nc3ccccc3)cc2)cc1	MEKK3 PB1 HTS 4.0[inhibitor] | MEKK2wt confirm inactive | MEKK2mut confirm inactive | MEKK3-MEK5 inh inactive
CCCSc1ncnc2sc(C)c(C)c12	MEKK2wt PB1 HTS 8.0[inhibitor], MEKK3 PB1 HTS 4.0[inhibitor] | MEKK2wt confirm 10[inhibitor] | MEKK2mut confirm inactive | MEKK3-MEK5 inh 52
Cc1cccc(NC(=O)CN(c2ccc(F)cc2)S(C)(=O)=O)c1	none
Cc1c(CCOC(=O)C23CC4CC(CC(C)(C4)C2)C3)sc[n+]1Cc1ccccc1	none
Cc1ccccc1OCC(=O)Nc1ccc(C(=O)Nc2ccccc2C(=O)O)cc1	none
O=C(NNC(=O)C1CC2CCC1C2)c1sc2ccccc2c1Cl (stereo not given)	MEKK3 PB1 HTS 149 | MEKK2wt confirm inactive | MEKK2mut confirm inactive | MEKK3-MEK5 inh inactive
COc1cc(S(=O)(=O)N(Cc2cccnc2)Cc2ccco2)ccc1-n1cnnn1	MEKK3 PB1 HTS 80[inhibitor] | MEKK2wt confirm inactive | MEKK2mut confirm inactive | MEKK3-MEK5 inh inactive
CNCC[C@H](Oc1cccc2ccccc12)c1cccs1	MEKK2wt PB1 HTS 157.0! | MEKK2wt confirm inactive | MEKK2mut confirm inactive | MEKK3-MEK5 inh inactive
Cc1ccc(NC(=O)C2C3CCC(O3)C2C(=O)O)cc1Cl (stereo not given)	MEKK2wt PB1 HTS 3.0[inhibitor], MEKK3 PB1 HTS 2.0[inhibitor] | MEKK2wt confirm inactive | MEKK2mut confirm inactive | MEKK3-MEK5 inh inactive
COc1ccc(N2C(=NC(=O)C(C)Oc3ccccc3)SC3CS(=O)(=O)CC32)cc1 (stereo not given)	none
Nc1c2c(nc3sc4c(c13)CCCCC4)CCCCC2	MEKK3 PB1 HTS 139.0 | MEKK2wt confirm inactive | MEKK2mut confirm inactive | MEKK3-MEK5 inh inactive
Cc1ccc(Nc2nc(N)c3ccccc3n2)cc1C	MEKK2wt PB1 HTS 138 | MEKK2wt confirm inactive | MEKK2mut confirm inactive | MEKK3-MEK5 inh inactive
CCC(C)c1ccc(NC(=S)N2CCN(C(=O)C3CCCO3)CC2)cc1 (stereo not given)	none
O=C(CSc1nnc(-c2cccs2)n1Cc1ccccc1)NCc1ccc2c(c1)OCO2	MEKK3 PB1 HTS 76[inhibitor] | MEKK2wt confirm inactive | MEKK2mut confirm inactive | MEKK3-MEK5 inh inactive
CCc1cccc(C)c1NC(=S)NCC(c1cccnc1)N1CCOCC1 (stereo not given)	MEKK3 PB1 HTS 144 | MEKK2wt confirm inactive | MEKK2mut confirm inactive | MEKK3-MEK5 inh inactive
COc1ccc(OC)c(CCNC(=O)CCc2cn(C)c3ccccc23)c1	none
CS(=O)(=O)N(Cc1ccccc1)c1ccc(C(=O)NCC2CCCO2)cc1 (stereo not given)	MEKK3 PB1 HTS 123 | MEKK2wt confirm inactive | MEKK2mut confirm inactive | MEKK3-MEK5 inh inactive
O=[N+]([O-])c1cccc(N/N=C/c2cc([N+](=O)[O-])ccc2O)c1	MEKK3 PB1 HTS 139 | MEKK2wt confirm inactive | MEKK2mut confirm inactive | MEKK3-MEK5 inh inactive
C=CCNC(=O)c1ccc(-c2cccc([N+](=O)[O-])c2)o1	none
Cc1ccnc(NC(c2ccncc2)c2c(C)[nH]c3ccccc23)c1 (stereo not given)	none
CCCN1CCC(=O)N([C@H](CSc2ccccc2)c2ccccc2)CC1	none
O=C(c1cccc([N+](=O)[O-])c1)N1CCN(c2ncccn2)CC1	MEKK2mut PB1 HTS 32 | MEKK2wt confirm inactive | MEKK2mut confirm inactive | MEKK3-MEK5 inh inactive
c1ccc(COc2ccc(-c3sc(Nc4ccccc4)n[n+]3-c3ccccc3)cc2)cc1	MEKK2mut PB1 HTS 38.0, MEKK2wt PB1 HTS 221.0 | MEKK2wt confirm inactive | MEKK2mut confirm inactive | MEKK3-MEK5 inh inactive
